From PubChem BioAssay
Most compounds without a hit are left out; they make up all but 1.4% or so of the library.
Vif inh: HIV Vif self-association inhibitors, primary screen, imaging, HEK293T, single point; HEK293T cells, Vif self-association by quenched fluorescence, 24 h; inhibition, % at 7.49 µM; actives 0.35% (n = 340,000); in the data active means inhibition above about 50%, passing the limit was not always enough; inconclusive means no clear call, values can overlap the other calls; inactive means below about 31%
PKA-R2B act: activators of PKA-R2B holoenzyme, primary screen, biochemical, fluorescence polarization, Cy5-IP20, human; PKA-R2B holoenzyme dissociation; R2B truncated from residue 108, S112A mutant; 0% DMSO only, 100% 113 µM cGMP; AID 504700, 2011; activation, % at 11.4 µM; cAMP-dependent protein kinase catalytic subunit beta (Homo sapiens) + cAMP-dependent …; actives 0.079% (n = 340,000);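 active means activation above a cutoff set at the mean over all compounds plus 3 SD, cut at about 18% in these data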;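 further: higher means more holoenzyme dissociation and a rise in polarization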
Target sequence (P31323 whole entry, looked up, other chains not shown, the tested form may be a part): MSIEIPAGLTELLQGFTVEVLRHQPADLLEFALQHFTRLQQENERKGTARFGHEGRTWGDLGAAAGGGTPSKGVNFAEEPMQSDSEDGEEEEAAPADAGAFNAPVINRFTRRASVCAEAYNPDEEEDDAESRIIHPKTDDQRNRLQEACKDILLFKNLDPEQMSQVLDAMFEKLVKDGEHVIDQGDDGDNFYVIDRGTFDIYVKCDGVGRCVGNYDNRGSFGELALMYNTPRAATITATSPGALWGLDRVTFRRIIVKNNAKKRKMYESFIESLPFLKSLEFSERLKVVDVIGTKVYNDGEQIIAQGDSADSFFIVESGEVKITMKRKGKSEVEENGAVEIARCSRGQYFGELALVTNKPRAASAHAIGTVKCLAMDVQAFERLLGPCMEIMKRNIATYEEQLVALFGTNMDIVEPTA
SR-BI HDL uptake: inhibitors of SR-BI mediated HDL lipid uptake, primary screen, ldlA[mSR-BI] cells, fluorescence, single point; actives 0.96% (n = 320,000); inhibition, % at 12.5 µM; ldlA[mSR-BI] CHO cells, DiI-HDL uptake fluorescence, 3 h; Scavenger receptor class B member 1 (Mus musculus), Q61009; AID 488896, 2010;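 active means mean replicate inhibition of at least 70% and a set share of replicates each scoring 70 or more; inconclusive means meets just one of the two criteria; inactive means fails both criteria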;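 further: 0% = median of neutral control wells and 100% = median of positive control wells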
PKA-R1A act: activators of PKA-R1A holoenzyme, primary screen, biochemical, fluorescence polarization, Cy5-IP20, bovine R1A, mouse PKAc; cAMP-dependent protein kinase type I-alpha regulatory subunit (Bos taurus) + …; actives 0.083% (n = 340,000); activation, % at 11.4 µM; AID 504707, 2011; PKA-R1A dissociation; scaled: DMSO 0%, 113 µM cGMP 100%;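 active means percent activation above the mean of all tested compounds plus 3 SD, cut at about 19% in these data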;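 further: higher means more PKAc released from R1A so a rise in polarization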
SR-BI DiI-HDL act: activators of SR-BI mediated DiI-HDL uptake, primary screen, ldlA[mSR-BI] CHO cells, DiI fluorescence; 3 h; 100 = double the neutral-control signal; activation, % at 12.5 µM; actives 0.096% (n = 320,000); AID 504775, 2011;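 active means mean replicate activation of at least 60% and every replicate at or above 60%; inconclusive means mean or all-replicate condition met, but not both; inactive means mean below 60% and not all replicates reaching 60%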;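 further: 0% = median plate neutral-control signal and 100% = twice that signal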
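Test system: SR-BI-overexpressing, LDLR-lacking CHO cells; Also added: labelled HDL, 10 µg/mL; Measured by: bottom-read cell fluorescence after medium removal, ex 550/em 595 nm; Timing: 3 h uptake period with compound, 37 °C; Buffer or medium: F12, 0.5% BSA, 25 mM HEPES; Doses: single compound concentration, delivered by pin transfer.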
DiI quench: DiI fluorescence quenching in cell-free counter-screen. cell-free DiI-HDL fluorescence quenching, 30 min. AC50, µM (doses to about 35 µM), without a hit: top-dose activity change, negative = quenching. actives 20% (n = 470). shares compounds with SR-BI HDL uptake;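 active means quenching, a falling signal, with AC50 below a set limit tied to the top valid dose, actives reach about 32 µM in these data; inconclusive means no clear call, values can overlap the other calls; inactive means rising signal, and the rest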
Active calls of the source: *; ? = inconclusive; · = no result shown; ! = repeats disagree.

SMILES	Vif inh	PKA-R2B act	SR-BI HDL uptake	PKA-R1A act	SR-BI DiI-HDL act	DiI quench
COC(=O)c1ccccc1NC(=O)CCCn1nc([N+](=O)[O-])c(Br)c1C	5	2	·	-4	·	·
Cc1ccc2c(c1)C(=O)C(=O)N2CC(=O)Nc1ccc(N2CCOCC2)cc1	8	4	4	-7	-4	-11%
COc1cc(CN2C(=O)C(CCc3ccccc3)ON=C2c2cnccn2)cc(OC)c1 (centres undefined)	-1	·	·	·	·	·
CCC(C(=O)NC1CCCC1)N(C(=O)Cn1nnc(-c2ccc(OC)c(OC)c2)n1)c1cccc(O)c1 (centres undefined)	5	-3	28	1	-28	0%
Cc1c(C(=O)Nc2cccc(Cl)c2)c2ccccn2c1CCc1ccncc1	·	-12	94*	-3	-94	25µM*
CN(CC(=O)Nc1ccccc1Br)C(=O)c1ccccc1OCc1ccc(Cl)cc1	-8	0	43	-2	-43	·
O=C1NCCOC(=O)[C@H](Cc2ccc(F)cc2)C/C=C\C[C@@H]1CC(=O)N(CCO)Cc1ccccc1	-10	-6	-9	4	9	-3%
CN(C(=O)CSc1nnc(-c2cccs2)o1)C1CCS(=O)(=O)C1 (centres undefined)	4	-6	-18	4	18	·
COc1cc(NC(=O)c2ccccc2Cl)ccc1NC(=O)c1cccs1	1	-3	67	-10	-67	·
O=S(=O)(NCc1ccccc1)NCc1cccc(C(F)(F)F)c1	4	-11	-7	-4	7	·
O=C(O)c1cccc(N2C(=O)c3cccc(Oc4ccc(Cl)cc4)c3C2=O)c1	-17	0	-6	-1	6	·
COc1cc(Cl)c(C)cc1NC(=O)CSc1ccc(C)cc1	2	-8	31	3	-31	·
CCNC(=S)N1CCC(C(=O)c2ccc(F)cc2)CC1	·	12	·	-2	·	·
CCN(CC)S(=O)(=O)c1cc(NC(=O)CSc2nnc(N)s2)ccc1C	-3	6	16	-2	-16	·
O=C(c1cccc(Cl)c1)N1CCC2CC1c1cc(-c3ccccc3)ccc12 (centres undefined)	·	-9	13	3	-13	-5%
COc1ccc(CC(=O)N(C)c2ccccc2)cc1S(=O)(=O)N1CCOCC1	·	-5	·	-7	·	·
CCOC(=O)N1CCC(N2C(=O)c3ccccc3C2Nc2ccc(S(=O)(=O)N3CCOCC3)cc2)CC1 (centres undefined)	20	-12	0	-12	0	·
Cc1cc(C)cc(NC(=O)c2ccc3c(c2)CCN3S(C)(=O)=O)c1	-6	-8	77*	-11	-77	3%
Cc1ccc(C(=O)OC(C)C(=O)Nc2ccc3c(c2)OCO3)c(O)c1 (centres undefined)	21	-2	-7	-9	7	·
NC(=S)NN=C1CSSC1	11	4	·	3	·	·
C=C1CCC2C(C)(C)[C@H](O)CC[C@@]2(C)[C@@H]1COc1cc(=O)oc2ccccc12 (some centres undefined)	1	-11	-39	-5	39	·
COc1cc2c(cc1NC(=O)CSc1ccc(C)cc1)oc1ccccc12	0	-14	46	-16	-46	·
COC(=O)c1[nH]c2cc(OC)ccc2c1NC(=O)c1ccc2c(c1)OCO2	0	-20	72*	-1	-72	12µM*
COc1cccc(/C=N/NC(=O)c2ccc3nc[nH]c3c2)c1O	-2	-2	38	-3	-38	·
COc1cc(NC(=O)Cc2ccc(Cl)cc2)ccc1NC(=O)c1ccco1	2	-2	51	5	-51	·
SMILES	Vif inh	PKA-R2B act	SR-BI HDL uptake	PKA-R1A act	SR-BI DiI-HDL act	DiI quench
CC(C)c1ccc(NC(=O)c2sccc2-n2cccc2)cc1	-1	-1	101*	-7	-101	2%
CCOC(=O)N1CCN(c2ccccc2OC)CC1	-2	-9	-4	8	4	·
CC1Cc2ccccc2N1CC(=O)Nc1ccc(N2CCOCC2)cc1 (centres undefined)	4	-14	83*	-3	-83	-19%
COC(=O)[C@]1(CC(C)C)N[C@H](c2ccc(-c3cccc(Cl)c3)cc2)[C@@H]2C(=O)N(C)C(=O)[C@@H]21	-3	6	74*	-3	-74	-1%
CCOC(=O)N1CCN(C(=O)Cn2nc(C)n3nc(-c4ccc(OC)cc4)cc3c2=O)CC1	19	-18	34	-4	-34	·
CCc1nc(N2CCN(C(=S)NCCCOC)CC2)c2c3c(sc2n1)CCCC3	-3	1	88*	-10	-88	0%
C[C@@H]1COC(=O)[C@H](NC(=O)OCC2c3ccccc3-c3ccccc32)C/C=C\C[C@@H](CC(=O)N[C@@H](CO)Cc2ccccc2)C(=O)N1	-2	9	84*	-4	-84	-5%
CCOC(=O)c1c(Nc2nc(C)c(C(=O)NC)s2)sc(C)c1C	-4	-5	93*	-2	-93	-14%
CC(=O)c1cc(C#N)c(SCc2ccccc2C#N)nc1C	6	10	75*	4	-75	-1%
CCOc1ccc(CCNC(=O)C2CC(=O)N(c3ccccc3OCC)C2)cc1OCC (centres undefined)	-7	-10	79*	-9	-79	-1%
CC(C)c1nnc(NC(=O)CCC(=O)N2CCN(C3c4ccccc4-c4ccccc43)CC2)s1	-7	-3	?	-10	-73	-3%
CC(=O)c1ccc(N2CCN(C(=O)/C=C/c3ccc(S(=O)(=O)NCc4ccco4)cc3)CC2)cc1	-15	9	88*	-8	-88	-3%
CCC(C)n1ncn(-c2ccc(N3CCN(c4ccc(OCC5COC(Cn6cncn6)(c6ccc(Cl)cc6Cl)O5)cc4)CC3)cc2)c1=O (centres undefined)	-15	-6	83*!	-5	-83	-11%
CC(C)(CC(=O)O)CC(=O)N1CCCN(c2nccc(C(F)(F)F)n2)CC1	-1	-15	12	-1	-12	·
O=C(/C=C/c1ccco1)Nc1cccc(NC(=O)/C=C/c2ccco2)n1	4	-5	8	-8	-8	-6%
Cc1cccc(NC(=O)N2C3CCCC2CC(NC(=O)C(C)(C)C)C3)c1 (centres undefined)	-4	-9	76*	-2	-76	-2%
COc1cc(NC(=O)c2cc(-c3ccccc3Cl)on2)cc(OC)c1OC	-15	-2	83*	9	-83	-2%
